We go through one molecule from ChEMBL document CHEMBL3877303 (J Med Chem, 2017).

The structures appear in SMILES notation. Activity calls are given as the source filed them. The rule behind the calls is not given here.

Series [1] has as its target T1, BCR/ABL p210 fusion protein (Homo sapiens, UniProt A1Z199). The series is described as follows: Inhibition of human BCR/ABL p210 fusion protein expressed in BAF3 cells assessed as growth inhibition measured after 72 hrs by CellTiter-Glo or CCK8 assay. The series is classed as cell-based. The method, boiled down:
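Seeded at 1 to 2.5×10^4 cells/mL with various compound concentrations, 72 h. Viability read by CellTiter-Glo luminescence or CCK-8 absorbance (450/655 nm), normalized to DMSO control, GI50 from curve fit, triplicate testing.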

Series [2] addresses Tyrosine-protein kinase Lck (Homo sapiens, UniProt P06239). The series is described as follows: Inhibition of recombinant C-terminal His-tagged human LCK cytoplasmic domain expressed in baculovirus expression system assessed as residual activity at 1 uM measured after 1 hr by FRET based Z'Lyte assay relative to control.
The target of series [3] is Tyrosine-protein kinase Blk (Homo sapiens, UniProt P51451). The series is described as follows: Inhibition of full length recombinant His-tagged human BLK cytoplasmic domain expressed in baculovirus expression system assessed as residual activity at 1 uM measured after 1 hr by FRET based Z'Lyte assay relative to control.
For series [4], the target named is T2, Epithelial discoidin domain-containing receptor 1 (Homo sapiens, UniProt Q08345). Description: Inhibition of human GST-tagged DDR1 cytoplasmic domain expressed in baculovirus expression system measured after 1 hr by FRET based Z'Lyte assay. The method, boiled down: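 Z'-LYTE FRET biochemical kinase assay run by Invitrogen on selected kinases identified from binding profiling; IC50 from dose-response.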

Series [5] has as its target Platelet-derived growth factor receptor beta (Homo sapiens, UniProt P09619). Description: Inhibition of Tel-fused PDGFR-beta (unknown origin) expressed in BAF3 cells assessed as growth inhibition measured after 72 hrs by CellTiter-Glo or CCK8 assay. The series is classed as cell-based. The method, boiled down: (§1)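 BaF3 lines were made by retroviral transduction with kinase-fusion MSCV vectors packaged in HEK293T cells. Cells were selected with puromycin for 48 h, then selected again without IL-3 so growth depends on the introduced kinase. […] They were seeded at 1 to 2.5×10^4 cells/mL with compound dilutions and incubated 72 h. Viability was read by CellTiter-Glo luminescence or CCK-8 absorbance (450/655 nm), normalized to DMSO control; GI50 was curve-fitted from triplicate tests.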

For a further series, the system named is BaF3. Description: Inhibition of BCR/ABL p210 fusion protein F317L mutant (unknown origin) expressed in BAF3 cells assessed as growth inhibition measured after 72 hrs by CellTiter-Glo or CCK8 assay. The series is classed as cell-based. The settings on record: Homo sapiens. Summed up:
as §1
For orientation: Cellular ATP, detected with luciferase, serves as a proxy for viable cell number.

Series [6] addresses T1, BCR/ABL p210 fusion protein. Description: Inhibition of BCR/ABL p210 fusion protein mediated signaling pathways assessed as reduction in ERK phosphorylation at T202/Y204 in human MEG01 cells at 0.01 to 3 uM measured after 2 hrs by immunoblotting. The series is classed as cell-based. Conditions: MEG-01. Summed up: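 After an ice-cold PBS wash, cells were lysed in RIPA buffer (50 mM Tris pH 8.0) with protease and phosphatase inhibitors, and protein was quantified by BCA. Lysates were run on SDS-PAGE, transferred to PVDF and blocked in 5% milk/TBST. Phospho- and total proteins were probed by immunoblot with ECL detection; β-actin served as loading control.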
A general note: Immunoblotting shows a protein as a band on a membrane.

Another series relates to GIST882. Description: Induction of apoptosis in human GIST882 cells assessed as increase in cleaved caspase-3 level at 0.1 to 3 uM by Western blot analysis. The series is classed as functional, cell-based. Summed up: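 Cells were treated with DMSO or serially diluted compound for the indicated periods. They were washed in ice-cold PBS and lysed in RIPA buffer with protease/phosphatase inhibitors, and protein was quantified by BCA. Lysates were resolved by SDS-PAGE, transferred to PVDF and blocked in 5% milk/TBST. Blots were probed for PARP and caspase-3, with β-actin as loading control, and detected by ECL.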

Series [7] is described as follows: Mean residence time (0 to t) in Sprague-Dawley rat at 1 mg/kg, iv. The series is classed as ADME, organism-based. Conditions: in vivo. The method, boiled down:
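Male Sprague-Dawley rats, 6-8 weeks old, fasted overnight, dosed iv or po. Jugular vein blood (~0.2 mL, heparin) sampled at 1 min to 8 h (iv) or 5 min to 24 h (po). Plasma separated by centrifugation at 2-8 °C and stored at -80 °C before analysis.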

The next series relates to K562. The series is described as follows: Antiproliferative activity against human K562 cells xenografted in nu/nu mouse administered daily via oral gavage measured 28 days post compound treatment by Ki-67 staining based assay. The series is classed as functional, cell-based. The method, boiled down:
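K562 xenograft tumors were taken after daily oral dosing. Tissue was fixed in 10% neutral-buffered formalin, paraffin-embedded and cut into 6-micron sections. […] Detection used DAB with a hematoxylin counterstain.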
In general terms: Xenograft models place foreign cells or tissue in a host animal.

A short description of series [8]: Anticancer activity against human K562 cells xenografted in nu/nu mouse assessed as tumor weight at 25 mg/kg administered via oral gavage measured after 28 days (reference value: 6.75 g). The series is classed as functional. Summed up:
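Female nu/nu mice received ten million K562 cells subcutaneously in the right flank, in PBS mixed 1:1 with Matrigel. Daily oral gavage began at 200-400 mm³ tumor size, with 4 or 5 mice per group. Dosing was 25, 50 or 100 mg/kg/d or vehicle (0.5% methylcellulose/0.4% Tween80) for 28 days. Body weight and tumor size were normalized to initial values, and final tumor weight was recorded. Data are mean ± SEM.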

The target of series [9] is T2, Epithelial discoidin domain-containing receptor 1. The settings on record: BaF3.
For series [10] the target is unchanged. The series is described as follows: Inhibition of human GST-tagged DDR1 cytoplasmic domain expressed in baculovirus expression system assessed as residual activity at 1 uM by KINOMEscan binding assay relative to control.

T2 sequence (Q08345 whole entry, the tested form may be a part): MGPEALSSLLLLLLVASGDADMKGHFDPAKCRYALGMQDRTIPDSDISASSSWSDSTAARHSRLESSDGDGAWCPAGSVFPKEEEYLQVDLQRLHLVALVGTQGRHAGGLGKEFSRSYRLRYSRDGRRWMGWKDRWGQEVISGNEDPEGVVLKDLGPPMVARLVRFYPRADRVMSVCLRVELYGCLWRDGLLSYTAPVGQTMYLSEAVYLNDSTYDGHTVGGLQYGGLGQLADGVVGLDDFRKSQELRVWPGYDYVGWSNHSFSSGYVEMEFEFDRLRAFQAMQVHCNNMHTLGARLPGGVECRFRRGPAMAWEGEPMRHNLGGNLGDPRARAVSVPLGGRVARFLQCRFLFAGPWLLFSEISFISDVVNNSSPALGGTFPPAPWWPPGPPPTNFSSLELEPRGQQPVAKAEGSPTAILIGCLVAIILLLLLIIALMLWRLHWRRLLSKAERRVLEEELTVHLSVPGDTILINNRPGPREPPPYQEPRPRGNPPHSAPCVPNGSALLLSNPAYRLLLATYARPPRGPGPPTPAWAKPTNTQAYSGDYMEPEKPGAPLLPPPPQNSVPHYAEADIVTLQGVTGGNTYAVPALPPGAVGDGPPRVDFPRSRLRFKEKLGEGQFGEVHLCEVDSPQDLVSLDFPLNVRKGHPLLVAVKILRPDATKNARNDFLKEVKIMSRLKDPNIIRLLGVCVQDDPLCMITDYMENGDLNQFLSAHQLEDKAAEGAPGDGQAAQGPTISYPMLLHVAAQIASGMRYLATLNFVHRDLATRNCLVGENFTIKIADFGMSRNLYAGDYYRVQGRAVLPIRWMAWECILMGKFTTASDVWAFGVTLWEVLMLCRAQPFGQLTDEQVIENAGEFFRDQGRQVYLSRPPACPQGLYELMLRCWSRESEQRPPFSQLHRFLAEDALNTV
T1 sequence (A1Z199 1-97): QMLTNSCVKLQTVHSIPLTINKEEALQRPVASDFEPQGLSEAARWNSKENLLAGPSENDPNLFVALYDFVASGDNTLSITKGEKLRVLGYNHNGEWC
Tyrosine-protein kinase Lck, sequence (P06239 2-509 limits assumed): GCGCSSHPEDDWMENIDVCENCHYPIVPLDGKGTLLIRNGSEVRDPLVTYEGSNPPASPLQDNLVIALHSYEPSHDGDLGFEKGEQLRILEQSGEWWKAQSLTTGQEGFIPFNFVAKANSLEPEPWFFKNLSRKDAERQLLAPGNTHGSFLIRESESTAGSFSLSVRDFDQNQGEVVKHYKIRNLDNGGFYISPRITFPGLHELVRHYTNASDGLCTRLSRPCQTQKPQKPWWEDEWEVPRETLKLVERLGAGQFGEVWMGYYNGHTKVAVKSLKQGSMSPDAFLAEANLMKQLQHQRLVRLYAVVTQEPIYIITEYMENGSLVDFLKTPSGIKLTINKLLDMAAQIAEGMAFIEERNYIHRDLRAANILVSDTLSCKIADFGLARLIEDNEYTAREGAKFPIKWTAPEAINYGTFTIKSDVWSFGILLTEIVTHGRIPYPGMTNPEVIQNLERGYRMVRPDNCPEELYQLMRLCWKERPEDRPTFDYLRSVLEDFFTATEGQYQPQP
Platelet-derived growth factor receptor beta, sequence (P09619 whole entry, the tested form may be a part): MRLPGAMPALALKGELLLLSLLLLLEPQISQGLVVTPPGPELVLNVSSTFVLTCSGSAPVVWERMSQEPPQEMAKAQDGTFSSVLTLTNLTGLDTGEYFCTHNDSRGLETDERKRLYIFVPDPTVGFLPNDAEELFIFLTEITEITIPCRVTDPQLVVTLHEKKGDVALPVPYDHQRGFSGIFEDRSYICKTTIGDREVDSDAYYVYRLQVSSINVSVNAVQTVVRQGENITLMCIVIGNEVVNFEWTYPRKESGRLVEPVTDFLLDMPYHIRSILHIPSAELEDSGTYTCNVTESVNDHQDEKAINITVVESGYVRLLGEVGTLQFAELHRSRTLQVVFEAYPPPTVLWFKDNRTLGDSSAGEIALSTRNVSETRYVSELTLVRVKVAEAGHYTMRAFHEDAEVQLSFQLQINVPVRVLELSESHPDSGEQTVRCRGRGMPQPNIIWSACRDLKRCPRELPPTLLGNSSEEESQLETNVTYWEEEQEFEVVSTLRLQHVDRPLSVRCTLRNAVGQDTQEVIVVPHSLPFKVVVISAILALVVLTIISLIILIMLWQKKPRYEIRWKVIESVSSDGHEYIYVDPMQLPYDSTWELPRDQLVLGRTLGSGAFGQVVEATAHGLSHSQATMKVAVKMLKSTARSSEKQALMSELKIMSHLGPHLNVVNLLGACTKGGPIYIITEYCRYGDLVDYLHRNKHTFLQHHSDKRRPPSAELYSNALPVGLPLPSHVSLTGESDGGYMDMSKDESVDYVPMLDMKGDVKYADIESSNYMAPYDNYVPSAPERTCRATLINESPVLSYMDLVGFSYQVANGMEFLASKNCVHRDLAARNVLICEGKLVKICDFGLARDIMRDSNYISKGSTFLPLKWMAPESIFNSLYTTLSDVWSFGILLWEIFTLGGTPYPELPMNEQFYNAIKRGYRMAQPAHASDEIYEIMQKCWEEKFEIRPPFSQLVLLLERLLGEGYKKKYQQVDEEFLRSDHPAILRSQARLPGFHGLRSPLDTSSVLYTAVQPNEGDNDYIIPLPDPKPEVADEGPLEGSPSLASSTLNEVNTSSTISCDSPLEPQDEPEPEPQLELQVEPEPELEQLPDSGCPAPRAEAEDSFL
Tyrosine-protein kinase Blk, sequence (P51451 2-505 limits assumed): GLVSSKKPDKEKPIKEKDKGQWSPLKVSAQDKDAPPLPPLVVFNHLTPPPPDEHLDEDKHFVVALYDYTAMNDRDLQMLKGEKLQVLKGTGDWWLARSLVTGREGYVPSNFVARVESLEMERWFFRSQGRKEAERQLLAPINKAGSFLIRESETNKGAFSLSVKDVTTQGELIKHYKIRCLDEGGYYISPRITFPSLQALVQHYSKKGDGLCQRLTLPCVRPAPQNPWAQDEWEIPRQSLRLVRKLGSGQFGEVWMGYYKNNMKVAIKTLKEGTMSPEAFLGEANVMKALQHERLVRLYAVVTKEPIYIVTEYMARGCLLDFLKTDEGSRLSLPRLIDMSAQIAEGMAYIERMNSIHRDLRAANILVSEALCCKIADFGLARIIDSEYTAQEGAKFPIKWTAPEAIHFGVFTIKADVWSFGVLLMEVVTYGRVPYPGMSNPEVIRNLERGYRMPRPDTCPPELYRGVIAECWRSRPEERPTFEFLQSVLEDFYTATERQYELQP

As a reminder, the GI50 is the concentration at which growth is held to half of that of the control. For orientation: IC50 means the concentration that inhibits the measured activity by half. Low readings indicate greater potency, high ones weaker potency. Usually MRT last stands for the average time that molecules of a dose stay in the body. For the molecule `Cc1ccc(C(=O)N2CCC(Oc3cc(NC(=O)c4ccc(CN5CCN(C)CC5)c(C(F)(F)F)c4)ccc3C)CC2)cn1`, the GI50 in [1] is 0.033 µM; in series [5], 0.014 µM; in the series on BaF3 it was 0.67 µM; in series [9], 9.77 µM. For the same molecule, the Activity was 0.55% in series [2]; 0.45% in [3]; “Dose-dependent effect” with K562; 7.46 g in series [8]; 0.35% in series [10]. The molecule further had an IC50 in series [4] of 0.116 µM. In addition, the inhibition result in series [6] is “Active”. The outcome in the series with GIST882 was Active. In addition, in series [7], the MRT last stood at 1.93 h.
